EC50, Activity and viability data for eight molecules are collected here from ChEMBL document CHEMBL4196009, “Novel vitexin-inspired scaffold against leukemia” (Eur J Med Chem, 2018).

Structures are written as SMILES.

As usually defined, the EC50 is the midpoint of the concentration-response curve.

Assay [1] has as its system KOPN-8. As to the kind of experiment: Antiproliferative activity against human KOPN8 cells after 72 hrs by CelTiter-Glo assay. The note with it: KOPN-8, 72 h. Format: functional, cell-based.
In assay [2] the test system is HepG2. Description: Antiproliferative activity against human HepG2 cells after 72 hrs by CelTiter-Glo assay. The note with it: HepG2, 72 h. The class given is functional, cell-based.
Assay [3] relates to BJ. Description: Antiproliferative activity against human BJ cells after 72 hrs by CelTiter-Glo assay. The class given is cell-based.
The subject of assay [4] is THLE-2. As to the kind of experiment: Antiproliferative activity against human THLE2 cells after 72 hrs by CelTiter-Glo assay. The conditions noted are these: THLE-2, 72 h. The class given is cell-based.
For assay [5], the system named is SUP-B15. As to the kind of experiment: Antiproliferative activity against human SUP-B15 cells after 72 hrs by CelTiter-Glo assay. Format: functional, cell-based. The conditions noted are these: SUP-B15, 72 h.
In assay [6] the test system is SEM cells. Description: Antiproliferative activity against human SEM cells after 72 hrs by CelTiter-Glo assay. The class given is functional, cell-based.
The test system of assay [7] is SUP-B15. As to the kind of experiment: Induction of apoptosis in human SUP-B15 cells assessed as late apoptotic cells at 2 uM after 24 hrs by Annexin V-FITC/propidium iodide staining-based flow cytometry (reference value: 2.2%). The class given is functional.
The subject of assay [8] is KOPN-8. As to the kind of experiment: Cell cycle arrest in human KOPN8 cells assessed as accumulation at G0/G1 phase at 2 uM after 24 hrs by propidium iodide staining-based flow cytometry (reference value: 24.77%). The class given is functional. (In general: A flow cytometer gives signals particle by particle.)
Assay [9] concerns SUP-B15. Description: Induction of apoptosis in human SUP-B15 cells assessed as necrotic cells at 2 uM after 24 hrs by Annexin V-FITC/propidium iodide staining-based flow cytometry (reference value: 9.2%). The class given is functional.
Assay [10] concerns MDA-MB-231. Description: Cell cycle arrest in human MDA-MB-231 cells assessed as accumulation at S phase at 2.5 uM after 24 hrs by propidium iodide staining-based flow cytometry (reference value: 20.15%). The class given is functional.
Assay [11] relates to KOPN-8. Description: Cell cycle arrest in human KOPN8 cells assessed as accumulation at G2/M phase at 2 uM after 24 hrs by propidium iodide staining-based flow cytometry (reference value: 9.67%). Format: functional.
Assay [12] concerns MDA-MB-231. Description: Cell cycle arrest in human MDA-MB-231 cells assessed as accumulation at G2/M phase at 2.5 uM after 24 hrs by propidium iodide staining-based flow cytometry (reference value: 9.38%). The class given is functional.
The subject of assay [13] is KOPN-8. Description: Cell cycle arrest in human KOPN8 cells assessed as accumulation at S phase at 2 uM after 24 hrs by propidium iodide staining-based flow cytometry (reference value: 66.56%). The class given is functional.
For assay [14], the system named is MDA-MB-231. As to the kind of experiment: Cell cycle arrest in human MDA-MB-231 cells assessed as accumulation at G0/G1 phase at 2.5 uM after 24 hrs by propidium iodide staining-based flow cytometry (reference value: 70.47%). The class given is functional.
In assay [15] the test system is KOPN-8. As to the kind of experiment: Induction of apoptosis in human KOPN8 cells assessed as early apoptotic cells at 2 uM after 24 hrs by Annexin V-FITC/propidium iodide staining-based flow cytometry (reference value: 0.1%). The class given is functional.
The subject of assay [16] is KOPN-8. Description: Induction of apoptosis in human KOPN8 cells assessed as necrotic cells at 2 uM after 24 hrs by Annexin V-FITC/propidium iodide staining-based flow cytometry (reference value: 0.2%). Format: functional.
The test system of assay [17] is SUP-B15. As to the kind of experiment: Induction of apoptosis in human SUP-B15 cells assessed as viable cells at 2 uM after 24 hrs by Annexin V-FITC/propidium iodide staining-based flow cytometry (reference value: 82.8%). Format: functional. The note with it: SUP-B15, 24 h, read-out: Activity.
The test system of assay [18] is KOPN-8. As to the kind of experiment: Induction of apoptosis in human KOPN8 cells assessed as late apoptotic cells at 2 uM after 24 hrs by Annexin V-FITC/propidium iodide staining-based flow cytometry (reference value: 9.5%). Format: functional.
Assay [19] concerns KOPN-8. As to the kind of experiment: Induction of apoptosis in human KOPN8 cells assessed as viable cells at 2 uM after 24 hrs by Annexin V-FITC/propidium iodide staining-based flow cytometry (reference value: 85.2%). The class given is functional. The conditions noted are these: KOPN-8, 24 h, read-out: Activity.
Assay [20] concerns SUP-B15. Description: Induction of apoptosis in human SUP-B15 cells assessed as early apoptotic cells at 2 uM after 24 hrs by Annexin V-FITC/propidium iodide staining-based flow cytometry (reference value: 0.1%). The class given is functional.
Assay [21] deals with KOPN-8. Description: Cell cycle arrest in human KOPN8 cells assessed as accumulation at S phase at 10 uM after 24 hrs by propidium iodide staining-based flow cytometry (reference value: 66.56%). Format: functional. The method, boiled down: (§1)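 KOPN-8 cells treated 24 h alongside a DMSO vehicle and a staurosporine (2.0 µM) positive control. Apoptosis was scored by FITC Annexin V / propidium iodide flow cytometry with quadrant gating (early, late apoptotic). DNA content was measured by PI staining to give the percentage of cells in G0/G1, S and G2/M. Groups were compared by t-test; error bars are SD.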

The test system of assay [22] is KOPN-8. As to the kind of experiment: Cell cycle arrest in human KOPN8 cells assessed as accumulation at G2/M phase at 10 uM after 24 hrs by propidium iodide staining-based flow cytometry (reference value: 9.67%). Format: functional. In outline: as §1
Assay [23] deals with KOPN-8. Description: Induction of apoptosis in human KOPN8 cells assessed as early apoptotic cells at 10 uM after 24 hrs by Annexin V-FITC/propidium iodide staining-based flow cytometry (reference value: 0.1%). Format: functional. In outline:
as §1

The subject of assay [24] is SUP-B15. As to the kind of experiment: Induction of apoptosis in human SUP-B15 cells assessed as early apoptotic cells at 10 uM after 24 hrs by Annexin V-FITC/propidium iodide staining-based flow cytometry (reference value: 0.1%). The class given is functional.
In assay [25] the test system is SUP-B15. Description: Induction of apoptosis in human SUP-B15 cells assessed as necrotic cells at 10 uM after 24 hrs by Annexin V-FITC/propidium iodide staining-based flow cytometry (reference value: 9.2%). The class given is functional.
Assay [26] relates to SUP-B15. As to the kind of experiment: Induction of apoptosis in human SUP-B15 cells assessed as viable cells at 10 uM after 24 hrs by Annexin V-FITC/propidium iodide staining-based flow cytometry (reference value: 82.8%). Format: functional. The conditions noted are these: SUP-B15, 24 h, read-out: Activity.
Assay [27] has as its system SUP-B15. As to the kind of experiment: Induction of apoptosis in human SUP-B15 cells assessed as late apoptotic cells at 10 uM after 24 hrs by Annexin V-FITC/propidium iodide staining-based flow cytometry (reference value: 2.2%). The class given is functional.
In assay [28] the test system is KOPN-8. Description: Induction of apoptosis in human KOPN8 cells assessed as late apoptotic cells at 10 uM after 24 hrs by Annexin V-FITC/propidium iodide staining-based flow cytometry (reference value: 9.5%). The class given is functional. In outline: (§2)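 KOPN-8 cells were treated for 24 h, with a DMSO vehicle control and a staurosporine positive control. Cells were stained with FITC-Annexin V and propidium iodide and analysed by flow cytometry. Quadrant gating separated viable, early apoptotic, late apoptotic (Q2) and necrotic populations.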

The subject of assay [29] is KOPN-8. As to the kind of experiment: Cell cycle arrest in human KOPN8 cells assessed as accumulation at G0/G1 phase at 10 uM after 24 hrs by propidium iodide staining-based flow cytometry (reference value: 24.77%). Format: functional. The method, boiled down: as §1
Assay [30] relates to KOPN-8. Description: Induction of apoptosis in human KOPN8 cells assessed as viable cells at 10 uM after 24 hrs by Annexin V-FITC/propidium iodide staining-based flow cytometry (reference value: 85.2%). The class given is functional. The conditions noted are these: KOPN-8, 24 h, read-out: Activity. In outline:
as §2

For assay [31], the system named is KOPN-8. Description: Induction of apoptosis in human KOPN8 cells assessed as necrotic cells at 10 uM after 24 hrs by Annexin V-FITC/propidium iodide staining-based flow cytometry (reference value: 0.2%). The class given is functional. In outline: as §2
Assay [32] deals with MDA-MB-231. Description: Cell cycle arrest in human MDA-MB-231 cells assessed as accumulation at G2/M phase at 20 uM after 24 hrs by propidium iodide staining-based flow cytometry (reference value: 9.38%). Format: functional.
In assay [33] the test system is MDA-MB-231. As to the kind of experiment: Cell cycle arrest in human MDA-MB-231 cells assessed as accumulation at S phase at 20 uM after 24 hrs by propidium iodide staining-based flow cytometry (reference value: 20.15%). Format: functional.
The subject of assay [34] is MDA-MB-231. Description: Cell cycle arrest in human MDA-MB-231 cells assessed as accumulation at G0/G1 phase at 20 uM after 24 hrs by propidium iodide staining-based flow cytometry (reference value: 70.47%). Format: functional.
Assay [35] relates to UoC-B1. As to the kind of experiment: Antiproliferative activity against human UOCB1 cells after 72 hrs by CelTiter-Glo assay. The class given is functional, cell-based. The note with it: UoC-B1, 72 h.

Turning to `COC(=O)c1cc(=O)c2c(OC)cc(OC)cc2n1S(=O)(=O)c1ccc(C)cc1`, the EC50 was 6 µM in [1]; more than 20 µM in assay [2]; 139 µM in [3]; 149 µM in assay [4]; 9.7 µM in [5]; 5.8 µM in assay [6].

In the case of `CN[C@@H]1C[C@H]2O[C@@](C)([C@@H]1OC)n1c3ccccc3c3c4c(c5c6ccccc6n2c5c31)C(=O)NC4` [STAUROSPORINE], the Activity in assay [7] is 44.2%; in [8], 49.55%; in [9], 39.4%; in [10], 42.21%; in assay [11], 20.08%; in assay [12], 6.8%. Moreover, the Activity amounted to 30.37% in assay [13]; 50.99% in [14]; 0.2% in assay [15]; 0.1% in assay [16]; 74.4% in [18]; 0.2% in assay [20]. For the same molecule, the values for the viability at 2 µM in assay [17] and in assay [19] were 9.8% and 0.3%, respectively.

With `COc1cc(OC)c2c(=O)cc(C(=O)N3CCN(C(=O)OC(C)(C)C)CC3)[nH]c2c1`, the Activity was determined as 61.36% in [21]; 8.86% in [22]; 0.2% in [23]; 0% in assay [24]; 11.3% in [25]; 3.2% in [27]. In addition, the Activity stood at 24.9% in [28], 29.78% in assay [29] and 0.5% in [31]. In addition, the concentration for a half-maximal effect (EC50) worked out at 6.73 µM in assay [1]; 11.3 µM in assay [2]; 13.8 µM in assay [3]; 299 µM in assay [4]; 3.98 µM in assay [5]; 47 µM in assay [6]. The viability at 10 µM in assay [26] was 77.7%; in assay [30], 63.7%.

As for `COc1ccc(-c2c(Br)c(=O)c3c(OC)cc(OC)cc3n2S(=O)(=O)c2ccc(OC)cc2)cc1`, the Activity in [32] amounted to 11.79%; in assay [33] it was 18.2%; in [34], 70.02%. For the same molecule, the EC50 was 2.58 µM in assay [1]; more than 20 µM in assay [2]; 49.7 µM in [3]; 69 µM in [4]; 2.92 µM in [5]; 1.9 µM in assay [6].

For the molecule `O=c1cc(-c2ccc(O)cc2)oc2c([C@@H]3O[C@H](CO)[C@@H](O)[C@H](O)[C@H]3O)c(O)cc(O)c12` [VITEXIN], the 50% effective concentration (EC50) in assay [1] is more than 43.3 µM; in assay [2], more than 43.3 µM; in assay [35] it was more than 43.3 µM; in [3], more than 86.2 µM; in [4], 200 µM; in [5] it was 50.7 µM. In addition, the EC50 in assay [6] was more than 43.3 µM.

In the case of `COc1cc(OC)c2c(=O)cc(C(=O)Nc3ccc(Oc4ccc([N+](=O)[O-])cc4)cc3)[nH]c2c1`, the concentration giving a half-maximal response (EC50) in [1] was 20.5 µM; in [2], more than 23 µM; in assay [3] it was more than 23 µM; in [4] it was 90 µM; in [5], 4.3 µM; in assay [6], 0.48 µM.

For `COC(=O)c1cc(=O)c2cc(NC(=O)Nc3ccc(Cl)c(C(F)(F)F)c3)ccc2[nH]1`, the Activity in assay [21] was 48.5%; in assay [22], 11.11%; in [23], 0.1%; in [24] it was 0.1%; in assay [25], 16.4%; in assay [27], 9.3%. The Activity in [28] is given as 12.3%; in assay [29] it was 40.39%; in assay [31] it was 0.3%. Further, the EC50 was more than 6.35 µM in assay [1]; more than 6.35 µM in assay [2]; more than 6.35 µM in [35]; more than 12.6 µM in [3]; more than 12.6 µM in assay [5]; more than 6.35 µM in assay [6]. Also, the viability at 10 µM was determined as 65.5% in assay [26] and 80.7% in assay [30].

`COC(=O)c1cc(=O)c2c(OC)cc(OC)cc2n1C`: the EC50 in [1] is more than 19 µM; in assay [2], more than 19 µM; in [35], 0.773 µM; in assay [3], more than 37.9 µM; in assay [5], more than 37.9 µM; in [6], more than 19 µM.
